Measurements from ChEMBL document CHEMBL3826910, “Discovery of 3-(5'-Substituted)-Benzimidazole-5-(1-(3,5-dichloropyridin-4-yl)ethoxy)-1H-indazoles as Potent Fibroblast Growth Factor Receptor Inhibitors: Design, Synthesis, and Biological Evaluation” (J Med Chem, 2016).
Calls of active or inactive are those of the source. The calls are words filed in the database; no cut-off is given here.

Assays:
[1] = target: Hepatocyte growth factor receptor (Homo sapiens, UniProt P08581); experiment: Inhibition of recombinant human c-Met using poly (Glu, Tyr) 4:1 as substrate after 60 mins by ELISA
Outline: (§1)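 Purified recombinant kinases tested by ELISA on plates pre-coated with 20 µg/mL poly(Glu,Tyr) 4:1. Reaction run 60 min at 37 °C. Read-out: PY99 anti-phosphotyrosine antibody, HRP anti-mouse IgG and o-phenylenediamine/H2O2, with A490 measured. IC50 from inhibition curves, two independent experiments.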

[2] = Oral bioavailability in Sprague-Dawley rat at 5 mg/kg; format: ADME, organism-based; conditions: in vivo
Outline: (§2)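 Male SD rats (n = 3) dosed orally by gavage at 5 mg/kg as a suspension in 0.5% CMC-Na. Quantified by LC-MS/MS. An IV arm (1 mg/kg) was run in parallel.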

[3] = target: Fibroblast growth factor receptor 3 (Homo sapiens, UniProt P22607); experiment: Inhibition of recombinant human FGFR3 using poly (Glu, Tyr) 4:1 as substrate after 60 mins by ELISA; outline: as §1
[4] = target: Proto-oncogene tyrosine-protein kinase receptor Ret (Homo sapiens, UniProt P07949); experiment: Inhibition of recombinant human RET using poly (Glu, Tyr) 4:1 as substrate after 60 mins by ELISA; outline: as §1
[5] = cells; conditions: Homo sapiens, RT-112, 72 h
[6] = target: Platelet-derived growth factor receptor beta (Homo sapiens, UniProt P09619); experiment: Inhibition of recombinant human PDGFRbeta using poly (Glu, Tyr) 4:1 as substrate after 60 mins by ELISA; outline: as §1
[7] = Cmax in Sprague-Dawley rat at 1 mg/kg, iv; format: ADME, organism-based; set-up: dose 1 mg/kg, route intravenous; conditions: in vivo
[8] = cells; conditions: Homo sapiens, SNU-16, 72 h
[9] = target: T1, Fibroblast growth factor receptor 2 (Homo sapiens, UniProt P21802); experiment: Inhibition of FGFR2 in human SNU15 cells assessed as reduction of PLCgamma phosphorylation at 0.1 to 10 nM after 2 hrs by Western blot method; format: cell-based
[10] = Clearance in Sprague-Dawley rat at 1 mg/kg, iv; format: ADME, organism-based; conditions: in vivo
[11] = AUC (0 to infinity) in Sprague-Dawley rat at 1 mg/kg, iv; format: ADME, organism-based; set-up: dose 1 mg/kg, time infinity, route intravenous; conditions: in vivo
[12] = system: NCI-H1581; experiment: Antitumor activity against human NCI-H1581 cells xenografted in po dosed nude mouse assessed as tumor growth inhibition administered as qd for 21 days measured on day 21 post last dose; format: functional, organism-based
Outline: (§3)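 Female nude mice (4–6 weeks) housed under SPF conditions. NCI-H1581 tumours were first grown from 5 × 10^6 cells s.c., and 1.5 mm3 fragments were then transplanted s.c. into the right flank. At 115 mm3, mice were randomized and given vehicle or compound orally once daily for 21 days (2 or 10 mg/kg). Tumours were measured by caliper twice weekly, with TV = length × width²/2.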

[13] = target: T2, Fibroblast growth factor receptor 1 (Homo sapiens, UniProt P11362); experiment: Inhibition of FGFR1 phosphorylation in human KG1 cells after 2 hrs by Western blot method; format: cell-based; conditions: KG-1
Outline: (§4)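 KG-1 cells treated at indicated concentrations for 2 h, then lysed in 1× SDS sample buffer. Lysates run on 10% SDS-PAGE, transferred to nitrocellulose, and probed for phospho-FGFR, PLCγ and Erk. Detection by enhanced chemiluminescence.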

[14] = Half life in Sprague-Dawley rat at 1 mg/kg, iv; format: ADME, organism-based; conditions: in vivo
[15] = target: Vascular endothelial growth factor receptor 1 (Homo sapiens, UniProt P17948); experiment: Inhibition of recombinant human Flt1 using poly (Glu, Tyr) 4:1 as substrate after 60 mins by ELISA; outline: as §1
[16] = target: T2, Fibroblast growth factor receptor 1; experiment: Inhibition of FGFR1 in human KG1 cells assessed as reduction of ERK phosphorylation at 0.1 to 10 nM after 2 hrs by Western blot method; format: cell-based; conditions: KG-1; outline: as §4
[17] = system: Mus musculus; experiment: Toxicity in nude mouse xenografted with human NCI-H1581 cells assessed as body weight loss at 2 to 10 mg/kg, po qd administered for 21 days measured during compound dosing; format: organism-based; conditions: in vivo, 504 h; outline: as §3
[18] = target: T1, Fibroblast growth factor receptor 2; experiment: Inhibition of recombinant human FGFR2 using poly (Glu, Tyr) 4:1 as substrate after 60 mins by ELISA; outline: as §1
[19] = system: NCI-H1581; experiment: Antiproliferative activity against FGFR1-amplified human NCI-H1581 cells after 72 hrs by CCK8/MTT assay; format: functional, cell-based; conditions: NCI-H1581, 72 h
[20] = Tmax in Sprague-Dawley rat at 5 mg/kg, po; format: ADME, organism-based; conditions: in vivo; outline: as §2
[21] = target: Fibroblast growth factor receptor 4 (Homo sapiens, UniProt P22455); experiment: Inhibition of recombinant human FGFR4 using poly (Glu, Tyr) 4:1 as substrate after 60 mins by ELISA; outline: as §1
[22] = AUC (0 to infinity) in Sprague-Dawley rat at 5 mg/kg, po; format: ADME, organism-based; set-up: dose 5 mg/kg, route oral, time infinity; conditions: in vivo; outline: as §2
[23] = Volume of distribution at steady state in Sprague-Dawley rat at 1 mg/kg, iv; format: ADME, organism-based; conditions: in vivo, read-out: Vdss
[24] = target: T2, Fibroblast growth factor receptor 1; experiment: Inhibition of recombinant human FGFR1 using poly (Glu, Tyr) 4:1 as substrate after 60 mins by ELISA
[25] = target: T2, Fibroblast growth factor receptor 1; experiment: Inhibition of FGFR1 in human KG1 cells assessed as reduction of PLCgamma phosphorylation at 0.1 to 10 nM after 2 hrs by Western blot method; format: cell-based; conditions: KG-1; outline: as §4
[26] = target: Proto-oncogene tyrosine-protein kinase Src (Homo sapiens, UniProt P12931); experiment: Inhibition of recombinant human c-Src using poly (Glu, Tyr) 4:1 as substrate after 60 mins by ELISA; outline: as §1
[27] = target: Epidermal growth factor receptor (Homo sapiens, UniProt P00533); experiment: Inhibition of recombinant human EGFR using poly (Glu, Tyr) 4:1 as substrate after 60 mins by ELISA; outline: as §1

Chain of Fibroblast growth factor receptor 3 (P22607 whole entry): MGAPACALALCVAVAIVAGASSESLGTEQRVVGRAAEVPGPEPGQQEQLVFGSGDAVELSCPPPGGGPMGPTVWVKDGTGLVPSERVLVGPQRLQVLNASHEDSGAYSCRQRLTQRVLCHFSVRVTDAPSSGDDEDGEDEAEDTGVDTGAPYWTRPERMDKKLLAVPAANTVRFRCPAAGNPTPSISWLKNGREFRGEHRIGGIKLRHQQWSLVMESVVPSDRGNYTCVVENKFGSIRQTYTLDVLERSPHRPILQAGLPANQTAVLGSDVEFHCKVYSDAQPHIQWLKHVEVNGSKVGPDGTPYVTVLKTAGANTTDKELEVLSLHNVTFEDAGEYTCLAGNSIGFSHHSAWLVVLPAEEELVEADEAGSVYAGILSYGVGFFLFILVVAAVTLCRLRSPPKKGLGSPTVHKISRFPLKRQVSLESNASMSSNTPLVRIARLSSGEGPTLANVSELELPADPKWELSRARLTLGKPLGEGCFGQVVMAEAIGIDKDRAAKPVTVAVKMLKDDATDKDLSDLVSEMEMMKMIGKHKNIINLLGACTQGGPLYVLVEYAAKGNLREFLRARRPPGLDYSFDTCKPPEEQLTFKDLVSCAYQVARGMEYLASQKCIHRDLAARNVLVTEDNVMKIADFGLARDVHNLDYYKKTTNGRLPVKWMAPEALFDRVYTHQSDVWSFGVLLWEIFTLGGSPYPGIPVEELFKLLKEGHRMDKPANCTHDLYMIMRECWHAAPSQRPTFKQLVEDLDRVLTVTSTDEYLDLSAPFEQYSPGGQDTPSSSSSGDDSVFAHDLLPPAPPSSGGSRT
Chain of Fibroblast growth factor receptor 4 (P22455 whole entry): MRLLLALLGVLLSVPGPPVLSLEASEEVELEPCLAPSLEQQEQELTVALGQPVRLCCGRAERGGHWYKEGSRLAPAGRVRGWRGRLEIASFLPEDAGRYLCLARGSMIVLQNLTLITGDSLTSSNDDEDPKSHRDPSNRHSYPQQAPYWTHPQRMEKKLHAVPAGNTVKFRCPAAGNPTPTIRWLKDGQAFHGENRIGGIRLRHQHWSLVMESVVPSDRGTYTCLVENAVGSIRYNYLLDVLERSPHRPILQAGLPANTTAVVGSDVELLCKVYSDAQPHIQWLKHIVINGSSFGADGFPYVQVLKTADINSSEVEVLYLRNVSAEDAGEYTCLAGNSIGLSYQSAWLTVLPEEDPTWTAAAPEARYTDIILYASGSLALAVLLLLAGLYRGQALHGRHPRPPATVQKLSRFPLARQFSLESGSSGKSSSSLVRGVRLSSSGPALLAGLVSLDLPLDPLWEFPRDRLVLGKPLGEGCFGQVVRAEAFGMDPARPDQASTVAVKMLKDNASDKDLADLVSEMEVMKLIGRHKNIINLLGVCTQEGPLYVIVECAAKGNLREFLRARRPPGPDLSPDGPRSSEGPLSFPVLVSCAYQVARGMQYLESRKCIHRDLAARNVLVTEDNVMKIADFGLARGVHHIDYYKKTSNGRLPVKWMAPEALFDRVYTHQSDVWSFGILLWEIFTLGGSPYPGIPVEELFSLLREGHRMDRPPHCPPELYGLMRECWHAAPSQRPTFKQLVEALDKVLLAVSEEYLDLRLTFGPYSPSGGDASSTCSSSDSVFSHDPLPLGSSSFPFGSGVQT
Chain of Vascular endothelial growth factor receptor 1 (P17948 whole entry): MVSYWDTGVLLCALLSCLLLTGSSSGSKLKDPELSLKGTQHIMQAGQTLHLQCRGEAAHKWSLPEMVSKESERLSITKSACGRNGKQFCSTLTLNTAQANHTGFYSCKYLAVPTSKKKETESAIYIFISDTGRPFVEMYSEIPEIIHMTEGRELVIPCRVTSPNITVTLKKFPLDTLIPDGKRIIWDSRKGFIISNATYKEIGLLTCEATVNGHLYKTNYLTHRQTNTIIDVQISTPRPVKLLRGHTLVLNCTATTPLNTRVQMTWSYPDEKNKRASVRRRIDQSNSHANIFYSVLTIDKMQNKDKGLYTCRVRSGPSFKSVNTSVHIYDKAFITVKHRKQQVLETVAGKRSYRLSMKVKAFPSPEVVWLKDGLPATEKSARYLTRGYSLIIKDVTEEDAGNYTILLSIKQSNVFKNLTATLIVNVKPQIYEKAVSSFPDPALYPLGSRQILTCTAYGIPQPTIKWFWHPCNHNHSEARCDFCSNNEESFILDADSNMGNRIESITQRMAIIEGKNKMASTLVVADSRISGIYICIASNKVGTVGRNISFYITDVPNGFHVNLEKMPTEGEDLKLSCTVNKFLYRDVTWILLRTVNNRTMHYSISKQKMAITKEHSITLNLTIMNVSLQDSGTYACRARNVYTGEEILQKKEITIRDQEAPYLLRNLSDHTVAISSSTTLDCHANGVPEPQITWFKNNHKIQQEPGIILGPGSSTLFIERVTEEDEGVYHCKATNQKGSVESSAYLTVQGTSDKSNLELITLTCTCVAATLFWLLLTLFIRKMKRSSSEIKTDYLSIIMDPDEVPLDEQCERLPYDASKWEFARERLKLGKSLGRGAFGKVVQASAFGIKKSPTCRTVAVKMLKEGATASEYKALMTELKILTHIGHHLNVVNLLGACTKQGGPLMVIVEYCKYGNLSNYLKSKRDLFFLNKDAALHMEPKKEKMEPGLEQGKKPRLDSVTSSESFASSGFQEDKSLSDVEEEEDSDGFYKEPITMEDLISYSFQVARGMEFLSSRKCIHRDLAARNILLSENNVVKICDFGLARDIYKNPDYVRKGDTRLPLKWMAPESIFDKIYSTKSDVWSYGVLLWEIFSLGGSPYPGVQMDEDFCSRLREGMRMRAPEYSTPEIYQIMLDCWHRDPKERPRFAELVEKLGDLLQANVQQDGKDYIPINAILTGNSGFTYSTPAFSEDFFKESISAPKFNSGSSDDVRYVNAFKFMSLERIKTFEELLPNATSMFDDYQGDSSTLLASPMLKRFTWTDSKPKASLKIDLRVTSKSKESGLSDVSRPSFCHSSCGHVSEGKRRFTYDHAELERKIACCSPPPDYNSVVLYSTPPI
Chain of Proto-oncogene tyrosine-protein kinase receptor Ret (P07949 whole entry): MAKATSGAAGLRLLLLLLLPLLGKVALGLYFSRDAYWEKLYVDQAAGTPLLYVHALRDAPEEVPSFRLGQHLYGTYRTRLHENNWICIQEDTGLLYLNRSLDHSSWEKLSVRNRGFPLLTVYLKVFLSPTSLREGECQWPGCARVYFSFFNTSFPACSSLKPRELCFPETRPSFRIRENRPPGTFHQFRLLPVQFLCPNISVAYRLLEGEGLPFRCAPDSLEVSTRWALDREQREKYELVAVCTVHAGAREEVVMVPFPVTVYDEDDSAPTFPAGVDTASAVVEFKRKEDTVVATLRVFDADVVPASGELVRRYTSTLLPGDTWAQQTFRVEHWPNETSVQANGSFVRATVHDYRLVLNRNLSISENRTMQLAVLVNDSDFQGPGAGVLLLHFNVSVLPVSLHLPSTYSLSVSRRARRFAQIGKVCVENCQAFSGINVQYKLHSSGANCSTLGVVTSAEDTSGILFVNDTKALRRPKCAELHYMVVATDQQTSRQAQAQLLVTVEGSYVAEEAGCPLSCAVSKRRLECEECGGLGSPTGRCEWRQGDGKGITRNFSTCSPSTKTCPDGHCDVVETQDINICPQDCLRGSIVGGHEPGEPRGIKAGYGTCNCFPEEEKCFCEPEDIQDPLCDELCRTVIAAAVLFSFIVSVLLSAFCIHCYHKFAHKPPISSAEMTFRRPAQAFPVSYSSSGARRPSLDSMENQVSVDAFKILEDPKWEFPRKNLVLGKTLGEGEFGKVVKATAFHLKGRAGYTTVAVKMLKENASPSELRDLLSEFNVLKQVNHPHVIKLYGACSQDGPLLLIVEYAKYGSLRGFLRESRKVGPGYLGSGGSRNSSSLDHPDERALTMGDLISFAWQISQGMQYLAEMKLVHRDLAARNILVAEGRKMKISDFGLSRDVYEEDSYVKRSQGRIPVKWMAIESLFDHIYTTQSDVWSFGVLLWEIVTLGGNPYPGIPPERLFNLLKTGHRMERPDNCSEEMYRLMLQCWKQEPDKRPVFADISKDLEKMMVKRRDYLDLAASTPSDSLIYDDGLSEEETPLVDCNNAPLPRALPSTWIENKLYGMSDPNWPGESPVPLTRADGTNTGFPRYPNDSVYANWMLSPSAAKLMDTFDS
Chain of Proto-oncogene tyrosine-protein kinase Src (P12931 2-536 limits assumed): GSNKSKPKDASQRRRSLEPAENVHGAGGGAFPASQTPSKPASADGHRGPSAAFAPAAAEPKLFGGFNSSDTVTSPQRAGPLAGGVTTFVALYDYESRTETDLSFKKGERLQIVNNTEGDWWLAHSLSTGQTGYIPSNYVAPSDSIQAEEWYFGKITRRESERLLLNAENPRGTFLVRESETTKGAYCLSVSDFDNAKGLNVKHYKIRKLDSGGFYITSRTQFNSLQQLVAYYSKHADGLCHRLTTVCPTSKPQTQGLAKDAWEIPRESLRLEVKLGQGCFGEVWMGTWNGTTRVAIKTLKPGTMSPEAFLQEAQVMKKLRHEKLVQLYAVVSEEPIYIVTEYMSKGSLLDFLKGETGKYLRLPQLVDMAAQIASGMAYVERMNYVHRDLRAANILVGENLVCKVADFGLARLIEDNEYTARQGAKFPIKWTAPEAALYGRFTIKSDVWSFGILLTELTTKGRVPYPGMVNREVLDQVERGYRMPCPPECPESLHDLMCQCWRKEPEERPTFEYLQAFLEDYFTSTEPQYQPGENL

C[C@@H](Oc1ccc2[nH]nc(-c3nc4cc(N5CCN(C)CC5)ccc4[nH]3)c2c1)c1c(Cl)cncc1Cl
IC50 [1]: > 100 nM | bioavailability [2]: 33% | IC50 [3]: 2 nM | IC50 [4]: > 100 nM | IC50 [5]: < 0.1 nM | IC50 [6]: > 1000 nM | Cmax [7]: 300 ng/mL | IC50 [8]: < 0.1 nM | inhibition [9]: Active | clearance [10]: 33.3 mL/min/kg | AUC(0-inf) [11]: 485 ng·h/mL | TGI [12]: Dose-dependent effect | inhibition [13]: Dose-dependent effect | half-life [14]: 120 min | IC50 [15]: > 100 nM | inhibition [16]: Active | Activity [17]: Non-toxic | IC50 [18]: 2 nM | IC50 [19]: 4.2 nM | Tmax [20]: 4 h | IC50 [21]: 6.1 nM | AUC(0-inf) [22]: 799 ng·h/mL | Vd [23]: 5.8 L/kg | IC50 [24]: 0.9 nM | inhibition [25]: Active | IC50 [26]: > 100 nM | IC50 [27]: > 1000 nM
